Experimental data collected from several papers.
Compare with care: the assays were run in different laboratories.
Cell line: MCF7
Observed: cell growth or viability

Cc1n[nH]c2ccc3nc(-c4ccc(C(=O)NCCN(C)C)cc4)c4c(c3c12)CCCCC4 — GI50 (72 h): 5.25 µM
NCCC(=O)Nc1ccccc1/N=c1\cc(-c2ccc3nc(N)oc3c2)oc2cc(O)ccc12 — inhibition (CCK-8; 1 µM): 9.96%
O=C(NCc1cn(Cc2cccc(Cl)c2)nn1)Nc1ccc(Cl)cc1 — viability (CCK-8; 50 µM; 48 h): 82%
COc1ccc(NC(=O)Nc2cccc(-c3cn(Cc4ccc(Br)cc4)nn3)c2)cc1 — viability (CCK-8; 50 µM; 48 h): 95.6%
COc1cc(C=NNC(=O)c2nc3ccccc3s2)ccc1OS(C)(=O)=O — cell death (MTT; 100 µM; 48 h): 49.1%
NCC(=O)Nc1ccccc1/N=c1\cc(-c2ccc3c(c2)OCO3)oc2ccccc12 — inhibition (CCK-8; 1 µM): 10.9%
COc1ccc(NC(=O)Nc2cccc(-c3cn(Cc4ccccc4C)nn3)c2)cc1 — viability (CCK-8; 50 µM; 48 h): 94.8%
CN(C)CCNC(=O)c1ccc(-c2nc3ccc4[nH]ncc4c3c3c2CCCC3)c(F)c1 — GI50 (72 h): 3.32 µM
C[C@H](Nc1ccc2c(c1)OCCn1cc(N3C(=O)OC[C@H]3C(F)F)nc1-2)C(N)=O — EC50 (ATP luminescence; 5 days): 0.129 µM
NCCCCC(=O)Nc1ccccc1/N=c1\cc(-c2ccc3c(c2)OCO3)oc2ccccc12 — inhibition (CCK-8; 1 µM): -4.92%
O=C(Nc1ccc(Cl)cc1)Nc1ccc(-c2cn(Cc3cccc(Cl)c3)nn2)cc1 — viability (CCK-8; 50 µM; 48 h): 91.8%
NCC(=O)Nc1ccccc1/N=c1\cc(-c2ccc3c(c2)OCO3)oc2c([N+](=O)[O-])cccc12 — inhibition (CCK-8; 1 µM): 11.7%
O=C(Nc1ccc(-c2cn(Cc3ccc(Cl)cc3)nn2)cc1)Nc1ccccc1Br — viability (CCK-8; 50 µM; 72 h): 104%
COc1ccc(NC(=O)NCc2cn(Cc3ccc(Br)cc3)nn2)cc1 — viability (CCK-8; 50 µM; 72 h): 89.2%
COc1ccc(C=NNC(=O)c2nc3ccccc3s2)cc1OS(C)(=O)=O — cell death (MTT; 100 µM; 48 h): 32.3%
COc1ccc(NC(=O)NCc2cn(Cc3ccc(C)cc3)nn2)cc1 — viability (CCK-8; 50 µM; 48 h): 97.7%
CCc1nc(C(N)=O)c(Nc2ccc(N3CCC(N4CCN(C)CC4)CC3)c(OC)c2)nc1NC1CCOCC1 — GI50 (72 h): 0.406 µM
COc1ccc(NC(=O)Nc2cccc(-c3cn(Cc4ccc(Cl)cc4)nn3)c2)cc1 — viability (CCK-8; 50 µM; 48 h): 100%
CN(C)CCNC(=O)c1ccc(-c2nc3ccc4[nH]ncc4c3c3c2CCCCC3)cc1 — GI50 (72 h): 3.32 µM
CCCS(=O)(=O)Oc1ccc(C=NNC(=O)c2nc3ccccc3s2)cc1 — cell death (MTT; 100 µM; 48 h): 46.6%
O=C(Nc1cccc(-c2cn(Cc3ccc(Br)cc3)nn2)c1)Nc1ccccc1Br — viability (CCK-8; 50 µM; 48 h): 89.7%
Cc1n[nH]c2ccc3nc(-c4ccc(C(=O)NCCN(C)C)cc4)c4c(c3c12)CCCC4 — GI50 (72 h): 2.4 µM
COc1ccc(NC(=O)Nc2cccc(-c3cn(Cc4ccc(C)cc4)nn3)c2)cc1 — viability (CCK-8; 50 µM; 72 h): 104%
O=C(Nc1ccc(Cl)cc1)Nc1cccc(-c2cn(Cc3ccc(Cl)cc3)nn2)c1 — viability (CCK-8; 50 µM; 72 h): 98.2%
COc1ccc(NC(=O)NCc2cn(Cc3ccc(Cl)cc3)nn2)cc1 — viability (CCK-8; 50 µM; 48 h): 90.6%
O=C(Nc1cccc(-c2cn(Cc3ccc(Cl)cc3)nn2)c1)Nc1ccccc1Br — viability (CCK-8; 50 µM; 72 h): 69.6%
COc1cc(C=NNC(=O)c2nc3ccccc3s2)ccc1O — cell death (MTT; 100 µM; 48 h): 16.6%
O=C(Nc1ccccc1/N=c1\cc(-c2ccc3c(c2)OCO3)oc2ccccc12)N1CCNCC1 — inhibition (CCK-8; 1 µM): 13.5%
COc1cccc2c1C(=O)c1c(O)c3c(c(O)c1C2=O)C[C@@](O)(C(=O)CO)C[C@@H]3O[C@H]1C[C@H](N)[C@H](O)[C@H](C)O1 — IC50 (MTT; 24 h): 18.4 µM
NCC(=O)Nc1ccccc1/N=c1\cc(-c2ccc3c(c2)OCO3)oc2c(N)cccc12 — inhibition (CCK-8; 1 µM): 7.42%
O=C(NCc1cn(Cc2ccc(Br)cc2)nn1)Nc1ccccc1Br — viability (CCK-8; 50 µM; 48 h): 84.7%
COc1ccc2/c(=N/c3ccccc3NC(=O)N3CCOCC3)cc(-c3ccc4c(c3)OCCO4)oc2c1 — inhibition (CCK-8; 1 µM): 7.65%
COc1ccc(NC(=O)Nc2cccc(-c3cn(Cc4cccc(Cl)c4)nn3)c2)cc1 — viability (CCK-8; 50 µM; 72 h): 101%
O=C(Nc1ccc(Cl)cc1)Nc1ccc(-c2cn(Cc3ccc(Br)cc3)nn2)cc1 — viability (CCK-8; 50 µM; 72 h): 97.8%
NCCC(=O)Nc1ccc(/N=c2\cc(-c3ccc4c(c3)OCO4)oc3ccccc23)cc1 — inhibition (CCK-8; 1 µM): 6.42%
CCOc1ccc(C(=O)CC(SCc2ccc(Cl)cc2)C(=O)OC)cc1 (stereo not drawn) — EC50 (MTT; 48 h): 40 µM
